Measured values published in ChEMBL document CHEMBL4017509, “A Dual Modulator of Farnesoid X Receptor and Soluble Epoxide Hydrolase To Counter Nonalcoholic Steatohepatitis” (J Med Chem, 2017).
The source made the active and inactive calls. No cut-off for these calls is given here.

Legend:
[1] = Tmax in C57BL/6JRj mouse at 10 mg/kg, po measured up to 480 mins post dose by LC-MS analysis; format: ADME, organism-based; conditions: in vivo
In short: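 Male C57BL/6JRj mice (23−26 g), six dosed once orally at 10 mg/kg in water with 1% HPMC/Tween 80 (99:1), three vehicle. Tail-vein blood (20 μL) at 15, 30, 60, 120, 240 and 480 min, last by retro-orbital puncture. Blood spiked, acetonitrile precipitation with griseofulvin internal standard, LC−MS on phenyl-hexyl column. Noncompartmental PK analysis.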

[2] = molecular target: Retinoic acid receptor RXR-gamma (Homo sapiens) (UniProt P48443); assay: Transactivation of human GAL4-fused RXRgamma ligand binding domain expressed in […] cells at 10 uM after 12 to 14 hrs by dual-glo luciferase reporter gene assay; format: cell-based
Sequence of Retinoic acid receptor RXR-gamma (Homo sapiens) (P48443 whole entry, the tested form may be a part): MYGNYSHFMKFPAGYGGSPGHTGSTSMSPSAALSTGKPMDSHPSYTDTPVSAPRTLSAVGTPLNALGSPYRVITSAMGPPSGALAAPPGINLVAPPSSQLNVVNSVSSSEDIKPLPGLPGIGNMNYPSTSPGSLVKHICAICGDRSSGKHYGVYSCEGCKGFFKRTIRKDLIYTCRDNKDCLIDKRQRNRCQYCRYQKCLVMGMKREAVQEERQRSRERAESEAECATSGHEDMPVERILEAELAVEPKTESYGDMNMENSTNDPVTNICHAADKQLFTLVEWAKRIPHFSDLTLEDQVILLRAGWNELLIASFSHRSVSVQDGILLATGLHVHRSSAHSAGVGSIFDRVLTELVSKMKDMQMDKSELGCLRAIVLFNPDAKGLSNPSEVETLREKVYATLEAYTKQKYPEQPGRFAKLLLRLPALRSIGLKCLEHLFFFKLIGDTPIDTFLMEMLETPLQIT
In short: (§1)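 HEK293T cells in DMEM/10% FCS, Opti-MEM before Lipofectamine LTX transfection with pFR-Luc reporter, pRL-SV40 and pFA-CMV GAL4–LBD plasmid. 5 h later compound in 0.1% DMSO, Opti-MEM, overnight (12−14 h). Dual luciferase; firefly/renilla ×1000 = RLU, fold over DMSO control; triplicates, ≥3 independent repeats.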

[3] = molecular target: Oxysterols receptor LXR-beta (Homo sapiens) (UniProt P55055); assay: Transactivation of human GAL4-fused LXRbeta ligand binding domain expressed in […] cells at 10 uM after 12 to 14 hrs by dual-glo luciferase reporter gene assay; format: cell-based; in short: as §1
Sequence of Oxysterols receptor LXR-beta (Homo sapiens) (P55055 whole entry, the tested form may be a part): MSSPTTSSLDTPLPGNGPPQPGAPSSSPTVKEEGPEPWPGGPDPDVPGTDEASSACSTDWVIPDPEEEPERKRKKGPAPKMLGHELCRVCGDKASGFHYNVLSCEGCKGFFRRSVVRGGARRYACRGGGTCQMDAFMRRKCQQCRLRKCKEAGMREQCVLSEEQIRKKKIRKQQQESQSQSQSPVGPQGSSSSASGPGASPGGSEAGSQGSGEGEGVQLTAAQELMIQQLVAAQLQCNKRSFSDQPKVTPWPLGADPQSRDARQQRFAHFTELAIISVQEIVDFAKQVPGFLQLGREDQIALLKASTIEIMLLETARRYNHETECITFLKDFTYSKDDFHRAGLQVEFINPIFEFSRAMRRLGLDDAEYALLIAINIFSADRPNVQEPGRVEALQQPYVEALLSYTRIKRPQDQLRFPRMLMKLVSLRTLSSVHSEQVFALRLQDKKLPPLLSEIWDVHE

Bile acid receptor = molecular target: T1, Bile acid receptor (Homo sapiens, UniProt Q96RI1); assay: Transactivation of FXR in human HepG2 cells assessed as CYP7A1 mRNA expression at 1 uM after 8 to 16 hrs by SYBR green based qRT-PCR analysis relative to DMSO control; format: ADME, cell-based
T1 sequence (Q96RI1 whole entry): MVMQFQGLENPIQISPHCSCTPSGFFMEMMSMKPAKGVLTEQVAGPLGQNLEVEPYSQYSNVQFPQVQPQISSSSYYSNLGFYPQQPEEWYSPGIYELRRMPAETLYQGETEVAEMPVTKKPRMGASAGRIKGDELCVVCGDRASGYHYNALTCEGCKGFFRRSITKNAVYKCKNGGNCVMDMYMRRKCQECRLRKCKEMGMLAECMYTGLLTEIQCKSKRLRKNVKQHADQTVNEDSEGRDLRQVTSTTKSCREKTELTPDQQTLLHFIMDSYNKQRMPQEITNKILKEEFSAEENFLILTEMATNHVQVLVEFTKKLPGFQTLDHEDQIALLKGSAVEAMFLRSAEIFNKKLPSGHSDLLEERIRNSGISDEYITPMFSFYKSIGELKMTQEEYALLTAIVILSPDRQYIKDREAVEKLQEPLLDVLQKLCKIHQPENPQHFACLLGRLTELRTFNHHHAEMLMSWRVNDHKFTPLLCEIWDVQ
In short: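 HepG2 cells incubated with test compound (0.1 and 1 μM) or 0.1% DMSO for 8 or 16 h, washed in cold PBS, RNA extracted; target mRNA by SYBR Green qRT-PCR, duplicate samples, ≥4 independent experiments; comparative ΔΔCt with GAPDH reference, vehicle set as 100%.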

Liver [4] = assay: Drug metabolism in Sprague-Dawley rat liver microsomes assessed as N-(2-chloro-4-(methylsulfonamido)benzyl)-4-(1-hydroxy-2-methylpropan-2-yl)benzamide formation at 10 uM preincubated with NADPH regenerating system for 5 mins followed by addition of liver microsomes by LC-MS/MS method; format: ADME, microsome
[5] = molecular target: Retinoic acid receptor RXR-beta (Homo sapiens) (UniProt P28702); assay: Transactivation of human GAL4-fused RXRbeta ligand binding domain expressed in […] cells at 10 uM after 12 to 14 hrs by dual-glo luciferase reporter gene assay; format: cell-based; in short: as §1
Sequence of Retinoic acid receptor RXR-beta (Homo sapiens) (P28702 whole entry, the tested form may be a part): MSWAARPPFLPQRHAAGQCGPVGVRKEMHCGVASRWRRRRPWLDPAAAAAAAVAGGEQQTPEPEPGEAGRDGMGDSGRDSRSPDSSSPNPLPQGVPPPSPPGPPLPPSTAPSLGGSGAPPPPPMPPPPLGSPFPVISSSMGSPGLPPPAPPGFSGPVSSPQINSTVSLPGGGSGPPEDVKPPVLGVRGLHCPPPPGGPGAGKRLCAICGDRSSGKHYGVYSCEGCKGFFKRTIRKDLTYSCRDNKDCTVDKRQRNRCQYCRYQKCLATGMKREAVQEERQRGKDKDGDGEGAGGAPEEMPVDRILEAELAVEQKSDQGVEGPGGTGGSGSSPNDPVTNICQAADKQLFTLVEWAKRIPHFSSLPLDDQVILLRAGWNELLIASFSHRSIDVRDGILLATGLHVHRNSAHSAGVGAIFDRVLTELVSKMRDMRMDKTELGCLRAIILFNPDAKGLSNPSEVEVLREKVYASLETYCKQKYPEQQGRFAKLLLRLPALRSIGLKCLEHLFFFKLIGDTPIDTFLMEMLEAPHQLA

Liver [6] = assay: Drug metabolism in Sprague-Dawley rat liver microsomes assessed as 4-tert-butyl-N-(2-chloro-4-(methylsulfonamido)benzyl)-3-hydroxybenzamide formation at 10 uM preincubated with NADPH regenerating system for 5 mins followed by addition of liver microsomes by LC-MS/MS method; format: ADME, microsome
[7] = molecular target: Peroxisome proliferator-activated receptor delta (Homo sapiens) (UniProt Q03181); assay: Transactivation of human GAL4-fused PPARdelta ligand binding domain expressed in […] cells at 10 uM after 12 to 14 hrs by dual-glo luciferase reporter gene assay; format: cell-based; in short: as §1
Sequence of Peroxisome proliferator-activated receptor delta (Homo sapiens) (Q03181 whole entry, the tested form may be a part): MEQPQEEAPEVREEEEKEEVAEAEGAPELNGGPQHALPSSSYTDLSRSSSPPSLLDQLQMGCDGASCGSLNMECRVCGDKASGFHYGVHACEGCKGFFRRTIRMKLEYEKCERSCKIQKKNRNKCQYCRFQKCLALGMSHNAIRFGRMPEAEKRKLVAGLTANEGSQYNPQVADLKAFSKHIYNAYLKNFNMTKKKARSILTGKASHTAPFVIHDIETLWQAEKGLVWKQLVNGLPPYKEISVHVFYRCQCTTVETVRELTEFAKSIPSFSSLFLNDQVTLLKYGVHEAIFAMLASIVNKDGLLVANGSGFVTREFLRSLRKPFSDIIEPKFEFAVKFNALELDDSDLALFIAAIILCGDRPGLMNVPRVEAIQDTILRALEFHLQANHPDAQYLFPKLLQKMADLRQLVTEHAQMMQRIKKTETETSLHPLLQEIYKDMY

CC(C)(C)c1ccc(C(=O)NCc2ccc(NS(C)(=O)=O)cc2Cl)cc1
Tmax [1]: 30 min | Activity [2]: inactive | Activity [3]: inactive | Activity (Bile acid receptor): 52% | Drug metabolism (Liver [4]): Metabolite_Detected | Activity [5]: inactive | Drug metabolism (Liver [6]): Metabolite_Notdetected | Activity [7]: inactive
